According to ChEMBL document CHEMBL3098013, “Novel pyrazole integrated 1,3,4-oxadiazoles: synthesis, characterization and antimicrobial evaluation” (2014):
In brackets after ≈: the same amount, converted by molar mass.

Experiments:
Type in all cases: functional
Fusarium verticillioides [1] = experiment: Antimicrobial activity against Fusarium moniliforme MTCC 156 at 50 ug/ml after 48 hrs by disc diffusion method; settings: MTCC 156, 48 h, read-out: DIZ
How it was run: (§1)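 Agar diffusion read-out is the diameter of the inhibition zone in mm. Each test was run in six replicates and reported as mean ± standard deviation, taken from at least three determinations.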

Aspergillus flavus [2] = experiment: Antimicrobial activity against Aspergillus flavus MTCC 873 at 100 ug/ml after 48 hrs by disc diffusion method; settings: MTCC 873, 48 h, read-out: DIZ; how it was run: as §1
Klebsiella pneumoniae [3] = experiment: Antimicrobial activity against Klebsiella pneumoniae MTCC 3384 at 100 ug/ml after 24 hrs by disc diffusion method; settings: MTCC 3384, 24 h, read-out: DIZ; how it was run: as §1
Staphylococcus aureus [4] = experiment: Antimicrobial activity against Staphylococcus aureus MTCC 96 at 50 ug/ml after 24 hrs by disc diffusion method; settings: MTCC 96, 24 h, read-out: DIZ; how it was run: as §1
Aspergillus flavus [5] = experiment: Antimicrobial activity against Aspergillus flavus MTCC 873 at 50 ug/ml after 48 hrs by disc diffusion method; settings: MTCC 873, 48 h, read-out: DIZ; how it was run: as §1
Bacillus cereus [6] = experiment: Antimicrobial activity against Bacillus cereus MTCC 8372 at 50 ug/ml after 24 hrs by disc diffusion method; settings: MTCC 8372, 24 h, read-out: DIZ; how it was run: as §1
Fusarium oxysporum [7] = experiment: Antimicrobial activity against Fusarium oxysporum MTCC 284 at 50 ug/ml after 48 hrs by disc diffusion method; settings: MTCC 284, 48 h, read-out: DIZ; how it was run: as §1
Klebsiella pneumoniae [8] = experiment: Antimicrobial activity against Klebsiella pneumoniae MTCC 3384 at 50 ug/ml after 24 hrs by disc diffusion method; settings: MTCC 3384, 24 h, read-out: DIZ; how it was run: as §1
Bacillus cereus [9] = experiment: Antimicrobial activity against Bacillus cereus MTCC 8372 after 24 hrs by microdilution method; settings: MTCC 8372, 24 h
How it was run: (§2)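 The minimal inhibitory concentration was determined by dilution, alongside minimal bactericidal concentration for bacterial strains and minimal fungicidal concentration for fungal strains. Tests were run in six replicates, and the value is the mean of at least three determinations.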

Bacillus cereus [10] = experiment: Antimicrobial activity against Bacillus cereus MTCC 8372 at 100 ug/ml after 24 hrs by disc diffusion method; settings: MTCC 8372, 24 h, read-out: DIZ; how it was run: as §1
Staphylococcus aureus [11] = experiment: Antimicrobial activity against Staphylococcus aureus MTCC 96 at 100 ug/ml after 24 hrs by disc diffusion method; settings: MTCC 96, 24 h, read-out: DIZ; how it was run: as §1
Escherichia coli [12] = experiment: Antimicrobial activity against Escherichia coli MTCC 724 at 50 ug/ml after 24 hrs by disc diffusion method; settings: MTCC 724, 24 h, read-out: DIZ; how it was run: as §1
Escherichia coli [13] = experiment: Antimicrobial activity against Escherichia coli MTCC 724 after 24 hrs by microdilution method; settings: MTCC 724, 24 h; how it was run: as §2
Aspergillus niger [14] = experiment: Antimicrobial activity against Aspergillus niger MTCC 281 at 100 ug/ml after 48 hrs by disc diffusion method; settings: MTCC 281, 48 h, read-out: DIZ; how it was run: as §1
Aspergillus flavus [15] = experiment: Antimicrobial activity against Aspergillus flavus MTCC 873 after 48 hrs by microdilution method; settings: MTCC 873, 48 h; how it was run: as §2
Aspergillus niger [16] = experiment: Antimicrobial activity against Aspergillus niger MTCC 281 after 48 hrs by microdilution method; settings: MTCC 281, 48 h; how it was run: as §2
Aspergillus niger [17] = experiment: Antimicrobial activity against Aspergillus niger MTCC 281 at 50 ug/ml after 48 hrs by disc diffusion method; settings: MTCC 281, 48 h, read-out: DIZ; how it was run: as §1
Fusarium oxysporum [18] = experiment: Antimicrobial activity against Fusarium oxysporum MTCC 284 after 48 hrs by microdilution method; settings: MTCC 284, 48 h; how it was run: as §2
Escherichia coli [19] = experiment: Antimicrobial activity against Escherichia coli MTCC 724 at 100 ug/ml after 24 hrs by disc diffusion method; settings: MTCC 724, 24 h, read-out: DIZ; how it was run: as §1
Fusarium oxysporum [20] = experiment: Antimicrobial activity against Fusarium oxysporum MTCC 284 at 100 ug/ml after 48 hrs by disc diffusion method; settings: MTCC 284, 48 h, read-out: DIZ; how it was run: as §1
Fusarium verticillioides [21] = experiment: Antimicrobial activity against Fusarium moniliforme MTCC 156 after 48 hrs by microdilution method; settings: MTCC 156, 48 h; how it was run: as §2
Klebsiella pneumoniae [22] = experiment: Antimicrobial activity against Klebsiella pneumoniae MTCC 3384 after 24 hrs by microdilution method; settings: MTCC 3384, 24 h; how it was run: as §2
Fusarium verticillioides [23] = experiment: Antimicrobial activity against Fusarium moniliforme MTCC 156 at 100 ug/ml after 48 hrs by disc diffusion method; settings: MTCC 156, 48 h, read-out: DIZ; how it was run: as §1
Staphylococcus aureus [24] = experiment: Antimicrobial activity against Staphylococcus aureus MTCC 96 after 24 hrs by microdilution method; settings: MTCC 96, 24 h; how it was run: as §2

SMILES: COc1cc(-c2nnc(-c3c(-c4ccccc4)nn(-c4ccccc4)c3C)o2)cc(OC)c1OC
- zone of inhibition at 50 µg/mL (Fusarium verticillioides [1]): 7 mm
- zone of inhibition at 100 µg/mL (Aspergillus flavus [2]): 13 mm
- zone of inhibition at 100 µg/mL (Klebsiella pneumoniae [3]): 20 mm
- zone of inhibition at 50 µg/mL (Staphylococcus aureus [4]): 5 mm
- zone of inhibition at 50 µg/mL (Aspergillus flavus [5]): 4 mm
- zone of inhibition at 50 µg/mL (Bacillus cereus [6]): 4 mm
- zone of inhibition at 50 µg/mL (Fusarium oxysporum [7]): 8 mm
- zone of inhibition at 50 µg/mL (Klebsiella pneumoniae [8]): 10 mm
- MBC (Bacillus cereus [9]): 230 µg/mL (≈ 491 µM)
- MIC (Bacillus cereus [9]): 35 µg/mL (≈ 74.7 µM)
- zone of inhibition at 100 µg/mL (Bacillus cereus [10]): 13 mm
- zone of inhibition at 100 µg/mL (Staphylococcus aureus [11]): 12 mm
- zone of inhibition at 50 µg/mL (Escherichia coli [12]): 20 mm
- MBC (Escherichia coli [13]): 150 µg/mL (≈ 320 µM)
- MIC (Escherichia coli [13]): 20 µg/mL (≈ 42.7 µM)
- zone of inhibition at 100 µg/mL (Aspergillus niger [14]): 12 mm
- MFC (Aspergillus flavus [15]): 275 µg/mL (≈ 587 µM)
- MIC (Aspergillus flavus [15]): 45 µg/mL (≈ 96 µM)
- MFC (Aspergillus niger [16]): 275 µg/mL (≈ 587 µM)
- MIC (Aspergillus niger [16]): 40 µg/mL (≈ 85.4 µM)
- zone of inhibition at 50 µg/mL (Aspergillus niger [17]): 5 mm
- MFC (Fusarium oxysporum [18]): 275 µg/mL (≈ 587 µM)
- MIC (Fusarium oxysporum [18]): 40 µg/mL (≈ 85.4 µM)
- zone of inhibition at 100 µg/mL (Escherichia coli [19]): 32 mm
- zone of inhibition at 100 µg/mL (Fusarium oxysporum [20]): 10 mm
- MFC (Fusarium verticillioides [21]): 300 µg/mL (≈ 640 µM)
- MIC (Fusarium verticillioides [21]): 55 µg/mL (≈ 117 µM)
- MBC (Klebsiella pneumoniae [22]): 160 µg/mL (≈ 342 µM)
- MIC (Klebsiella pneumoniae [22]): 20 µg/mL (≈ 42.7 µM)
- zone of inhibition at 100 µg/mL (Fusarium verticillioides [23]): 10 mm
- MBC (Staphylococcus aureus [24]): 250 µg/mL (≈ 534 µM)
- MIC (Staphylococcus aureus [24]): 40 µg/mL (≈ 85.4 µM)

SMILES: Cc1c(-c2nnc(-c3ccc([N+](=O)[O-])cc3)o2)c(-c2ccccc2)nn1-c1ccccc1
- zone of inhibition at 50 µg/mL (Fusarium verticillioides [1]): 6 mm
- zone of inhibition at 100 µg/mL (Aspergillus flavus [2]): 12 mm
- zone of inhibition at 100 µg/mL (Klebsiella pneumoniae [3]): 10 mm
- zone of inhibition at 50 µg/mL (Staphylococcus aureus [4]): 5 mm
- zone of inhibition at 50 µg/mL (Aspergillus flavus [5]): 3 mm
- zone of inhibition at 50 µg/mL (Bacillus cereus [6]): 6 mm
- zone of inhibition at 50 µg/mL (Fusarium oxysporum [7]): 6 mm
- zone of inhibition at 50 µg/mL (Klebsiella pneumoniae [8]): 7 mm
- MBC (Bacillus cereus [9]): 200 µg/mL (≈ 472 µM)
- MIC (Bacillus cereus [9]): 25 µg/mL (≈ 59 µM)
- zone of inhibition at 100 µg/mL (Bacillus cereus [10]): 14 mm
- zone of inhibition at 100 µg/mL (Staphylococcus aureus [11]): 10 mm
- zone of inhibition at 50 µg/mL (Escherichia coli [12]): 11 mm
- MBC (Escherichia coli [13]): 180 µg/mL (≈ 425 µM)
- MIC (Escherichia coli [13]): 25 µg/mL (≈ 59 µM)
- zone of inhibition at 100 µg/mL (Aspergillus niger [14]): 11 mm
- MFC (Aspergillus flavus [15]): 290 µg/mL (≈ 685 µM)
- MIC (Aspergillus flavus [15]): 55 µg/mL (≈ 130 µM)
- MFC (Aspergillus niger [16]): 280 µg/mL (≈ 661 µM)
- MIC (Aspergillus niger [16]): 45 µg/mL (≈ 106 µM)
- zone of inhibition at 50 µg/mL (Aspergillus niger [17]): 2 mm
- MFC (Fusarium oxysporum [18]): 275 µg/mL (≈ 649 µM)
- MIC (Fusarium oxysporum [18]): 40 µg/mL (≈ 94.5 µM)
- zone of inhibition at 100 µg/mL (Escherichia coli [19]): 20 mm
- zone of inhibition at 100 µg/mL (Fusarium oxysporum [20]): 8 mm
- MFC (Fusarium verticillioides [21]): 290 µg/mL (≈ 685 µM)
- MIC (Fusarium verticillioides [21]): 50 µg/mL (≈ 118 µM)
- MBC (Klebsiella pneumoniae [22]): 185 µg/mL (≈ 437 µM)
- MIC (Klebsiella pneumoniae [22]): 25 µg/mL (≈ 59 µM)
- zone of inhibition at 100 µg/mL (Fusarium verticillioides [23]): 8 mm
- MBC (Staphylococcus aureus [24]): 190 µg/mL (≈ 449 µM)
- MIC (Staphylococcus aureus [24]): 25 µg/mL (≈ 59 µM)
